Measured values published in ChEMBL document CHEMBL1938335, “2-(4-Methylsulfonylaminophenyl) propanamide TRPV1 antagonists: Structure-activity relationships in the B and C-regions” (Bioorg Med Chem, 2012).

Legend:
[1] = target: T1, Transient receptor potential cation channel subfamily V member 1 (Rattus norvegicus, UniProt O35433); assay: Agonist activity at rat TRPV1 expressed in CHO cells by 45Ca2+ uptake assay; assay type: functional, cell-based
[2] = target: T1, Transient receptor potential cation channel subfamily V member 1; assay: Displacement of [3H]RTX from rat TRPV1 expressed in CHO cells; assay type: cell-based
Method in brief: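 Competitive binding against [3H]RTX on rat TRPV1 heterologously expressed in CHO cells. Affinity reported as Ki (nM). Values are mean ± SEM from 3 or more experiments.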

[3] = target: T1, Transient receptor potential cation channel subfamily V member 1; assay: Antagonist activity at rat TRPV1 expressed in CHO cells by 45Ca2+ uptake assay

T1 sequence (O35433 whole entry): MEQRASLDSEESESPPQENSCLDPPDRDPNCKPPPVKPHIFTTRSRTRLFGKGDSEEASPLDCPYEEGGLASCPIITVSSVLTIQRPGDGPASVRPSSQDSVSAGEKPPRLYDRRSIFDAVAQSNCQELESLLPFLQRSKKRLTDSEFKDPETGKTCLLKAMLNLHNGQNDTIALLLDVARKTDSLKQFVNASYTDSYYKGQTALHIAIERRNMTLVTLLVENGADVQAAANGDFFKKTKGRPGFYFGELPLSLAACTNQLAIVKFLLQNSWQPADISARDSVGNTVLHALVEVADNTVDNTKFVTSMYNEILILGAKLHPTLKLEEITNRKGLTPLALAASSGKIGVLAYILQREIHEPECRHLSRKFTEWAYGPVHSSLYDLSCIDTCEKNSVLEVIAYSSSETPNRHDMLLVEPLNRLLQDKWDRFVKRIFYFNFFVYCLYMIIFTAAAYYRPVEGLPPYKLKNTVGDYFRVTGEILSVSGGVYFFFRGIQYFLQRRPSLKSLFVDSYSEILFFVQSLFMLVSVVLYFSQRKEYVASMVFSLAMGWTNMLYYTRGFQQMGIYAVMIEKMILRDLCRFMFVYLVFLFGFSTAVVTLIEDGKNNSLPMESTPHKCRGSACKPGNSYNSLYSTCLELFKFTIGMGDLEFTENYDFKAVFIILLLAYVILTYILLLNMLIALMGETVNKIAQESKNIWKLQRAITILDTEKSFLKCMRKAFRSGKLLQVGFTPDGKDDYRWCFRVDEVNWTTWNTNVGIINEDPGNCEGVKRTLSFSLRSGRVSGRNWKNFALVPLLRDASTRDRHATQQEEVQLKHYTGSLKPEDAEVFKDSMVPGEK

SMILES | EC50 [1] | Ki ([2]; read-out: Ki) | Ki [3] | Ki ([2]; cho)
CC(C)(C)c1ccc(CNC(=O)C(C)(C)c2ccc(NS(C)(=O)=O)cc2)cc1 | Not Active | 0.43 µM | – | –
CC(C)(C)c1ccc(CNC(=O)C2(c3ccc(NS(C)(=O)=O)cc3)CC2)cc1 | Not Active | – | – | –
CC(C(=O)NCc1ccc(Cl)c(Cl)c1)c1ccc(NS(C)(=O)=O)c(F)c1 (centres undefined) | Not Active | – | – | –
CC(C(=O)NCc1ccc(C2CCCCC2)cc1)c1ccc(NS(C)(=O)=O)c(F)c1 (centres undefined) | Not Active | 0.138 µM | 0.043 µM | –
CC(C(=O)NCc1ccc(-c2ccccc2)cc1)c1ccc(NS(C)(=O)=O)c(F)c1 (centres undefined) | Not Active | – | – | –
CC(C(=O)NC1CCCc2ccccc21)c1ccc(NS(C)(=O)=O)c(F)c1 (centres undefined) | Not Active | – | – | –
Cc1ccc(CCCNC(=O)[C@@H](C)c2ccc(NS(C)(=O)=O)c(F)c2)cc1C | Not Active | 0.257 µM | – | –
Cc1ccc(/C=C/CNC(=O)C(C)c2ccc(NS(C)(=O)=O)c(F)c2)cc1C (centres undefined) | Not Active | – | – | –
CC(C(=O)NC/C=C/c1ccc(Cl)cc1)c1ccc(NS(C)(=O)=O)c(F)c1 (centres undefined) | Not Active | – | – | –
CC(C(=O)NOCc1ccccc1)c1ccc(NS(C)(=O)=O)c(F)c1 (centres undefined) | Not Active | – | – | –
CC(C(=O)NC(c1ccccc1)c1ccccc1)c1ccc(NS(C)(=O)=O)c(F)c1 (centres undefined) | Not Active | – | – | –
CC(C(=O)NCC(c1ccccc1)c1ccccc1)c1ccc(NS(C)(=O)=O)c(F)c1 (centres undefined) | Not Active | – | – | –
CC(C(=O)NCCC(c1ccccc1)c1ccccc1)c1ccc(NS(C)(=O)=O)c(F)c1 (centres undefined) | Not Active | 0.13 µM | – | –
CC(C(=O)NCC1CC1(c1ccccc1)c1ccccc1)c1ccc(NS(C)(=O)=O)c(F)c1 (centres undefined) | Not Active | 0.188 µM | 0.148 µM | –
CC(C(=O)NCCN(c1ccccc1)c1ccccc1)c1ccc(NS(C)(=O)=O)c(F)c1 (centres undefined) | Not Active | 0.115 µM | 0.047 µM | –
Cc1ccc(C(CCNC(=O)C(C)c2ccc(NS(C)(=O)=O)c(F)c2)c2ccc(C)cc2)cc1 (centres undefined) | Not Active | 0.096 µM | 0.0321 µM | –
Cc1ccc(C(=CCNC(=O)C(C)c2ccc(NS(C)(=O)=O)c(F)c2)c2ccc(C)cc2)cc1 (centres undefined) | Not Active | 0.0309 µM | – | –
CC(C(=O)NCCC(c1ccc(F)cc1)c1ccc(F)cc1)c1ccc(NS(C)(=O)=O)c(F)c1 (centres undefined) | Not Active | 0.079 µM | 0.0248 µM | –
CC(C(=O)NCC=C(c1ccc(F)cc1)c1ccc(F)cc1)c1ccc(NS(C)(=O)=O)c(F)c1 (centres undefined) | Not Active | – | – | –
CC(C(=O)NCC=C(c1ccc(Cl)cc1)c1ccc(Cl)cc1)c1ccc(NS(C)(=O)=O)c(F)c1 (centres undefined) | Not Active | 0.0296 µM | 0.0245 µM | –
Cc1ccc(C(CCNC(=O)C(C)c2ccc(NS(C)(=O)=O)c(F)c2)c2ccc(F)cc2)cc1 (centres undefined) | Not Active | 0.121 µM | 0.031 µM | –
CC(C(=O)NCC=C1c2ccccc2CCc2ccccc21)c1ccc(NS(C)(=O)=O)c(F)c1 (centres undefined) | Not Active | – | – | –
CC(C(=O)NCC=C1c2ccccc2C=Cc2ccccc21)c1ccc(NS(C)(=O)=O)c(F)c1 (centres undefined) | Not Active | 0.117 µM | 0.163 µM | –
Cc1ccc(CCCNC(=O)C(C)c2ccc(NS(C)(=O)=O)c(F)c2)cc1C (racemic) | Not Active | 0.413 µM | 0.097 µM | –

Further lines, results first:

EC50 [1] | Ki ([2]; read-out: Ki) | Ki [3] | Ki ([2]; cho) | SMILES
Not Active | – | – | – | CC(C)(C)c1ccc(CNC(=O)C(C)(C)c2ccc(NS(C)(=O)=O)c(F)c2)cc1
Not Active | 0.414 µM | 0.707 µM | – | COc1cc(C(C)(C)C(=O)NCc2ccc(C(C)(C)C)cc2)ccc1NS(C)(=O)=O
Not Active | – | – | Not Active | CC(C)(C)c1ccc(CNC(=O)C2(c3ccc(NS(C)(=O)=O)c(F)c3)CC2)cc1
Not Active | – | – | – | COc1cc(C2(C(=O)NCc3ccc(C(C)(C)C)cc3)CC2)ccc1NS(C)(=O)=O
Not Active | 2.1 µM | – | – | CC(NC(=O)Cc1ccc(C(C)(C)C)cc1)c1ccc(NS(C)(=O)=O)c(F)c1 (centres undefined)
Not Active | – | – | – | CC(NC(=O)CCc1ccc(C(C)(C)C)cc1)c1ccc(NS(C)(=O)=O)c(F)c1 (centres undefined)
Not Active | – | – | – | CC(NC(=O)/C=C/c1ccc(C(C)(C)C)cc1)c1ccc(NS(C)(=O)=O)c(F)c1 (centres undefined)
Not Active | – | – | – | CC(C(=O)NCc1ccc(Cl)cc1)c1ccc(NS(C)(=O)=O)c(F)c1 (centres undefined)
Not Active | 0.412 µM | 0.25 µM | – | CC(C(=O)NCc1ccc(Br)cc1)c1ccc(NS(C)(=O)=O)c(F)c1 (centres undefined)
Not Active | 0.502 µM | 0.107 µM | – | CC(C(=O)NCc1ccc(I)cc1)c1ccc(NS(C)(=O)=O)c(F)c1 (centres undefined)
Not Active | – | – | – | CC(C(=O)NCc1ccc(C(F)(F)F)cc1)c1ccc(NS(C)(=O)=O)c(F)c1 (centres undefined)
Not Active | 7.8 µM | 5.35 µM | – | COc1ccc(CNC(=O)C(C)c2ccc(NS(C)(=O)=O)c(F)c2)cc1 (centres undefined)
Not Active | 3.1 µM | 0.93 µM | – | Cc1ccc(CNC(=O)C(C)c2ccc(NS(C)(=O)=O)c(F)c2)cc1 (centres undefined)
Not Active | – | – | – | CC(C)c1ccc(CNC(=O)C(C)c2ccc(NS(C)(=O)=O)c(F)c2)cc1 (centres undefined)
Not Active | 0.411 µM | 0.0555 µM | – | CC(C(=O)NCc1ccc(C2CC2)cc1)c1ccc(NS(C)(=O)=O)c(F)c1 (centres undefined)
Not Active | 0.162 µM | 0.015 µM | – | CC(C(=O)NCc1ccc(C2C=CCC2)cc1)c1ccc(NS(C)(=O)=O)c(F)c1 (centres undefined)
Not Active | 0.093 µM | 0.0208 µM | – | CC(C(=O)NCc1ccc(C2CCCC2)cc1)c1ccc(NS(C)(=O)=O)c(F)c1 (centres undefined)
Not Active | 0.047 µM | 0.0127 µM | – | CC(C(=O)NCc1ccc(C(C)(C)C)cc1Br)c1ccc(NS(C)(=O)=O)c(F)c1 (centres undefined)
Not Active | 0.044 µM | 0.04 µM | – | CC(C(=O)NCc1ccc(C(C)(C)C)cc1C#N)c1ccc(NS(C)(=O)=O)c(F)c1 (centres undefined)
Not Active | – | – | – | CC(C(=O)NCCc1ccc(C(C)(C)C)cc1)c1ccc(NS(C)(=O)=O)c(F)c1 (centres undefined)
Not Active | – | – | – | Cc1ccc(CCCNC(=O)[C@H](C)c2ccc(NS(C)(=O)=O)c(F)c2)cc1C
